Assay results reported in publication PMC2695546 (Psychopharmacology, 2009).
Counter-ions that a name gives are not always drawn. Like-named read-outs stand apart in the source and are kept apart here.

How the values were obtained:
[1] = system: capsaicin-sensitized mice; experiment: Capsaicin-induced mechanical hypersensitivity; format: in vivo, mouse
[2] = system: mice; experiment: Rotarod test; format: in vivo, mouse; conditions: for Effect on rotarod latency: 45 min after s.c., mg/kg: HP 0.06, HP-Met-I 64, HP-Met-II 0.25, (−)-sulpiride 100, HP-Met-III 128, PRE-084 64; for Effect of PRE-084 on the drug's effect in the rotarod test: PRE-084 64 mg/kg s.c., HP 0.125 mg/kg, HP-Met-II 1 mg/kg s.c.
Method in brief: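 Female CD-1 mice (25–30 g), housed at 21 ± 1°C on a 12-h light/dark cycle. Motor coordination was tested on an accelerating rotarod. Latency to fall was recorded before injection (time 0) and 45 min after s.c. dosing. PRE-084 was injected s.c. immediately before the other drug, at a separate site. Controls received an equal volume of vehicle.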

[3] = target: σ1 receptor (Mus musculus, UniProt O55242); experiment: [3H]; format: binding
[4] = from dose–response curves, s.c., capsaicin 1 µg i.pl., 0.5 g force
[5] = naloxone 1 mg/kg s.c., morphine 0.25, HP 0.06, HP-Met-II 0.25, HP-Met-I 64 mg/kg s.c.
[6] = read-out: IC50 (concentration of unlabeled drug that inhibited the specific binding of [3H](+)-pentazocine by 50%), mouse brain membranes P2 fraction, 5 nM [3H](+)-pentazocine, 240 min, 30°C, pH 8

CCN1CCC[C@H]1CNC(=O)c1cc(S(N)(=O)=O)ccc1OC [(−)-Sulpiride, (−)-sulpiride]
ED50 (dose producing half of the maximal antiallodynic effect) ([1]; mouse, in vivo): Inactive^a | Effect on rotarod latency [2]: devoid of any effect | IC50 [3]: > 10000 nM

CN1CCN(CCc2ccc(Cl)c(Cl)c2)CC1.Cl.Cl [BD-1063, 1-[2-(3,4-dichlorophenyl)ethyl]-4-methylpiperazine dihydrochloride]
Effect of PRE-084 on the antiallodynic effect of the drug ([1]; mouse, in vivo): completely antagonized

OC1(c2ccc(Cl)cc2)CCNCC1 [Haloperidol metabolite I, 4-(4-chlorophenyl)-4-hydroxypiperidine]
Emax (maximum antiallodynic effect) [1, 4]: 62.27 ± 6.99% | Effect of PRE-084 on the antiallodynic effect of the drug ([1]; mouse, in vivo): completely and dose-dependently prevented | Effect of naloxone on the antiallodynic effect of the drug ([1]; mouse, in vivo): did not significantly modify | Effect on rotarod latency [2]: no effect | IC50 [3]: 254 ± 18.4 nM

OC(CCCN1CCC(O)(c2ccc(Cl)cc2)CC1)c1ccc(F)cc1 (stereo not drawn) [Haloperidol metabolite II, 4-(4-chlorophenyl)-α-(4-fluorophenyl)-4-hydroxy-1-piperidinebutanol]
Emax (maximum antiallodynic effect) [1, 4]: 100% | Effect of naloxone on the antiallodynic effect of the drug [1, 5]: did not significantly modify | Antiallodynic effect at higher doses ([1]; s.c., HP 0.125 mg/kg, HP-Met-II 1 mg/kg): 100% | Effect on rotarod latency [2]: no effect | Effect of PRE-084 on the drug's effect in the rotarod test [2]: not prevented | IC50 [3]: 12.8 ± 0.69 nM

O=C(O)CCC(=O)c1ccc(F)cc1 [Haloperidol metabolite III, p-fluorobenzoylpropionic acid]
Effect on rotarod latency [2]: devoid of any effect | IC50 [3, 6]: > 10000 nM

O=C(CCCN1CCC(O)(c2ccc(Cl)cc2)CC1)c1ccc(F)cc1 [Haloperidol, haloperidol]
Antiallodynic effect at higher doses ([1]; mouse, in vivo): 100% | Effect of PRE-084 on the antiallodynic effect of the drug ([1]; mouse, in vivo): dose-dependent reversion | Effect of naloxone on the antiallodynic effect of the drug ([1]; mouse, in vivo): did not significantly modify | Emax (maximum antiallodynic effect) ([1]; mouse, in vivo, sc): 100% | Effect on rotarod latency [2]: no effect | Effect of PRE-084 on the drug's effect in the rotarod test [2]: not prevented

Cl.O=C(OCCN1CCOCC1)C1(c2ccccc2)CCCCC1 [PRE-084, 2-(4-morpholinethyl)1-phenylcyclohexanecarboxylate) hydrochloride]
IC50 [3, 6]: 171 ± 18.4 nM

Cl.O=C(OCCN1CCOCC1)C1(c2ccccc2)CCCCC1 [PRE-084]
Effect on rotarod latency [2]: devoid of any effect

COc1cc(CNC(=O)CCCC/C=C/C(C)C)ccc1O [capsaicin]
Decrease in the EF50 value for inducing paw withdrawal in comparison to control mice ([1]; capsaicin 1 µg i.pl. vs DMSO-treated): 9.4 fold | EF50 (force producing half the maximal reduction in paw withdrawal latency time) ([1]; capsaicin 1 µg i.pl., 15 min before stimulation, forces 0.05–8 g): 0.30 ± 0.02 g

Clc1cccc(Cl)c1N=C1NCCN1 [clonidine]
IC50 [3]: > 10000 nM

NCC1(CC(=O)O)CCCCC1 [gabapentin]
IC50 [3]: > 10000 nM

CN1CC[C@]23c4c5ccc(O)c4O[C@H]2[C@@H](O)C=C[C@H]3[C@H]1C5 [morphine, morphine hydrochloride]
Effect of naloxone on the antiallodynic effect of the drug [1, 5]: reversed

CS(=O)(=O)c1ccc(C2=C(c3ccccc3)C(=O)OC2)cc1 [rofecoxib]
IC50 [3]: > 10000 nM
